According to ChEMBL document CHEMBL4043192, “The discovery of IDX21437: Design, synthesis and antiviral evaluation of 2'-α-chloro-2'-β-C-methyl branched uridine pronucleotides as potent liver-targeted HCV polymerase inhibitors” (Bioorg Med Chem Lett, 2017):

Tests used:
[1] = tested on: Hepatitis C virus; experiment: Antiviral activity against HCV genotype 1b Con1 expressing NS3 protease infected in human Huh-7 cells assessed as reduction in viral RNA replication after 72 hrs by luciferase reporter gene assay; format: functional, cell-based, Hepacivirus hominis; settings: genotype 1b Con1, Huh-7, 72 h
[2] = Selectivity index, ratio of CC50 for human Huh-7 cells to EC50 for HCV genotype 1b Con1 expressing NS3 protease
Summary of the method: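 Selectivity index = CC50/EC50. EC50 from a luciferase-read Con1 subgenomic replicon assay in Huh-7 (GS4.1) cells.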

[3] = tested on: Plasma; experiment: Dose normalized AUC (0 to 24 hrs) in mouse plasma assessed as 2'-C-MeU level at 10 mg/kg, po administered as single dose; format: ADME, organism-based; settings: in vivo
Summary of the method: (§1)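 Mice given a single oral 10 mg/kg dose. Triphosphate measured in liver and parent nucleoside in plasma. AUC expressed as dose-normalized AUC (AUC per mg/kg).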

[4] = tested on: Liver; experiment: Dose normalized AUC (0 to 24 hrs) in mouse liver assessed as 2'-C-MeUTP level at 10 mg/kg, po administered as single dose; format: ADME, organism-based; settings: in vivo; summary of the method: as §1

| SMILES | EC50 [1] [nM] | Ratio CC50/EC50 [2] | AUC/dose [3] [pmol·h/mL] | AUC/dose [4] [pmol·h/g] |
| --- | --- | --- | --- | --- |
| CC(C)(CO)C(=O)SCCO[P@@](=O)(NCc1ccccc1)OC[C@H]1O[C@@H](n2ccc(=O)[nH]c2=O)[C@](C)(Cl)[C@@H]1O | 3990 | >25 | 930 | 150 |
| CCOC(=O)[C@@H](CC(C)C)N[P@@](=O)(OC[C@H]1O[C@@H](n2ccc(=O)[nH]c2=O)[C@](C)(Cl)[C@@H]1O)Oc1ccccc1 | 37400 | >3 |  |  |
| CCCCOC(=O)[C@@H](C)N[P@](=O)(OC[C@H]1O[C@@H](n2ccc(=O)[nH]c2=O)[C@](C)(Cl)[C@@H]1O)Oc1ccccc1 | 528 | >189 | 1700 | 7200 |
| CCOC(=O)[C@H](CC(C)C)N[P@](=O)(OC[C@H]1O[C@@H](n2ccc(=O)[nH]c2=O)[C@](C)(Cl)[C@@H]1O)Oc1ccccc1 | 291 | >344 | 2100 | 270 |
| CC(C)(CO)C(=O)SCCO[P@@]1(=O)OC[C@H]2O[C@@H](n3ccc(=O)[nH]c3=O)[C@](C)(Cl)[C@@H]2O1 | 417 | >240 | 710 | 3600 |
| CC(C)OC(=O)[C@H](C)N[P@@](=O)(OC[C@H]1O[C@@H](n2ccc(=O)[nH]c2=O)[C@](C)(Cl)[C@@H]1O)Oc1ccccc1 | 953 | >105 | 970 | 840 |
| CC(C)OC(=O)[C@@H](C)NP(=O)(N[C@H](C)C(=O)OC(C)C)OC[C@H]1O[C@@H](n2ccc(=O)[nH]c2=O)[C@](C)(Cl)[C@@H]1O | > 100000 | >1 | 210 | 490 |
| CC(C)OC(=O)[C@H](C)N[P@]1(=O)OC[C@H]2O[C@@H](n3ccc(=O)[nH]c3=O)[C@](C)(Cl)[C@@H]2O1 | 508 | >197 | 570 | 21 |
| CC(C)OC(=O)[C@@H](C)N[P@](=O)(OC[C@H]1O[C@@H](n2ccc(=O)[nH]c2=O)[C@](C)(Cl)[C@@H]1O)Oc1ccccc1 | 9600 | >10 | 1050 | 3750 |
| CC(C)OC(=O)[C@H](C)N[P@](=O)(OC[C@H]1O[C@@H](n2ccc(=O)[nH]c2=O)[C@](C)(Cl)[C@@H]1O)Oc1ccccc1 | 158 | >633 | 1300 | 560 |
| CC(C)(CO)C(=O)SCCO[P@](=O)(NCc1ccccc1)OC[C@H]1O[C@@H](n2ccc(=O)[nH]c2=O)[C@](C)(Cl)[C@@H]1O | 3610 | >28 | 590 | 96 |
| CC(C)(CO)C(=O)SCCOP(=O)(NCc1ccccc1)OC[C@H]1O[C@@H](n2cnc3c(=O)[nH]c(N)nc32)[C@](C)(O)[C@@H]1O (stereo not given in full) | 203 | >370 | 45 | 275 |
| CC(C)(CO)C(=O)SCCOP1(=O)OC[C@H]2O[C@@H](n3ccc(=O)[nH]c3=O)[C@](C)(Cl)[C@@H]2O1 (single isomer, unassigned) | 248 | >403 | 1300 | 5000 |
| CCOC(=O)[C@@H](CC(C)C)N[P@](=O)(OC[C@H]1O[C@@H](n2ccc(=O)[nH]c2=O)[C@](C)(Cl)[C@@H]1O)Oc1ccccc1 | > 100000 | >1 |  |  |
| C[C@@H](N[P@](=O)(OC[C@H]1O[C@@H](n2ccc(=O)[nH]c2=O)[C@](C)(Cl)[C@@H]1O)Oc1ccccc1)C(=O)OCc1ccccc1 | 819 | >122 | 1700 | 6900 |
| C[C@H](N[P@@](=O)(OC[C@H]1O[C@@H](n2ccc(=O)[nH]c2=O)[C@](C)(Cl)[C@@H]1O)Oc1ccccc1)C(=O)OCc1ccccc1 | 185 | >541 | 1900 | 1200 |
| CC(C)OC(=O)[C@H](C)NP(=O)(N[C@@H](C)C(=O)OC(C)C)OC[C@H]1O[C@@H](n2ccc(=O)[nH]c2=O)[C@](C)(Cl)[C@@H]1O | 12000 | >8 |  |  |
| CC(C)OC(=O)[C@@H](N[P@](=O)(OC[C@H]1O[C@@H](n2ccc(=O)[nH]c2=O)[C@](C)(Cl)[C@@H]1O)Oc1ccccc1)C(C)C | > 100000 | >1 |  |  |
| CC(C)OC(=O)[C@H](C)N[P@@](=O)(OC[C@H]1O[C@@H](n2ccc(=O)[nH]c2=O)[C@](C)(F)[C@@H]1O)Oc1ccccc1 | 2080 | >48 | 320 | 310 |
| CC(C)OC(=O)[C@@H](C)N[P@]1(=O)OC[C@H]2O[C@@H](n3ccc(=O)[nH]c3=O)[C@](C)(Cl)[C@@H]2O1 | 42300 | >2 | 910 | 7500 |
| CC(C)OC(=O)[C@H](C)N[P@@]1(=O)OC[C@H]2O[C@@H](n3ccc(=O)[nH]c3=O)[C@](C)(Cl)[C@@H]2O1 | 4020 | >25 | 1100 | 520 |
| CCOC(=O)NCC(C)(C)C(=O)SCCOP1(=O)OC[C@H]2O[C@@H](n3ccc(=O)[nH]c3=O)[C@](C)(Cl)[C@@H]2O1 (single isomer, unassigned; 27b) | 73 | >1370 |  | 3300 |
| CCOC(=O)[C@@H](C)N[P@@](=O)(OC[C@H]1O[C@@H](n2ccc(=O)[nH]c2=O)[C@](C)(Cl)[C@@H]1O)Oc1ccccc1 | 8140 | >12 |  |  |
| CCOC(=O)NCC(C)(C)C(=O)SCCO[P@](=O)(NCc1ccccc1)OC[C@H]1O[C@@H](n2ccc(=O)[nH]c2=O)[C@](C)(Cl)[C@@H]1O | 1270 | >79 |  |  |
| CC(C)C[C@H](N[P@@](=O)(OC[C@H]1O[C@@H](n2ccc(=O)[nH]c2=O)[C@](C)(Cl)[C@@H]1O)Oc1ccccc1)C(=O)OC(C)C | 12600 | >8 |  |  |
| CCOC(=O)[C@@H](C)N[P@](=O)(OC[C@H]1O[C@@H](n2ccc(=O)[nH]c2=O)[C@](C)(Cl)[C@@H]1O)Oc1ccccc1 | 2550 | >39 |  |  |
| CC(C)OC(=O)[C@@H](N[P@@](=O)(OC[C@H]1O[C@@H](n2ccc(=O)[nH]c2=O)[C@](C)(Cl)[C@@H]1O)Oc1ccccc1)C(C)C | > 100000 | >1 |  |  |
| CC(C)C[C@H](N[P@](=O)(OC[C@H]1O[C@@H](n2ccc(=O)[nH]c2=O)[C@](C)(Cl)[C@@H]1O)Oc1ccccc1)C(=O)OC(C)C | 1110 | >90 |  |  |
| CCOC(=O)NCC(C)(C)C(=O)SCCOP1(=O)OC[C@H]2O[C@@H](n3ccc(=O)[nH]c3=O)[C@](C)(Cl)[C@@H]2O1 (single isomer, unassigned; 27a) | 351 | >285 |  |  |
| CCOC(=O)NCC(C)(C)C(=O)SCCO[P@@](=O)(NCc1ccccc1)OC[C@H]1O[C@@H](n2ccc(=O)[nH]c2=O)[C@](C)(Cl)[C@@H]1O | 1160 | >86 |  |  |
